Compound activity: PubChem, several laboratories
Most compounds without a hit are left out; they make up all but 3.1% or so of the library.
Beta cell apopt = blocks beta cell apoptosis | protection from apoptosis, % (concentration not given with the values) | INS-1E cytokine-induced death, ATP luminescence, 48 h; percent of positive-control rescue, neutral wells zero | AID 435005 | hit rate 0.8% among 300,000;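 active means Every replicate reaches about 75%, or at least half do and their mean reaches it too, limit read from the data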;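 further: higher means more ATP so stronger rescue from cytokine killing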
A1 inh = inhibitors of the anti-apoptotic protein A1, read as caspase activation; hit rate 0.066% among 330,000; MEF A1-2A-BIM cells, Caspase-Glo 3/7 luminescence, 3 h; percent of clofoctol response, vehicle zero; caspase activation, % (concentration not given with the values); AID 2462;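 active means over half of replicate activation scores above 10%, or exactly half above 10 with the replicate mean above 10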
T cruzi inh = T. cruzi replication inhibition | T. cruzi beta-gal in NIH3T3, luminescence, 90 h | inhibition, % (test concentration not listed) | hit rate 1.4% among 300,000;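 active means mean inhibition across valid replicates above about 55%, limit read from the data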;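 further: signal also drops with host cell toxicity which is not excluded here; higher percent means less beta-gal luminescence so fewer parasites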
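assay system = mouse NIH/3T3 fibroblasts infected with β-gal-expressing T. cruzi Tulahuen C4 | input = 5,000 NIH/3T3 host cells per well | buffer or medium = DMEM plus 2% FBS | timing = 3 h host attachment, then at least 90 h co-culture | measured by = GalScreen luminescence, 60 min | evaluation = luminescence reflecting intracellular parasite burden, expressed as percent inhibition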
Calb FLC = affects C. albicans growth with fluconazole | growth inhibition, % (test concentration not listed) | C. albicans CaCi-2 (fluconazole-resistant clinical isolate) + fluconazole, Alamar Blue growth, 48 h | AID 1979 | hit rate 0.57% among 300,000;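 active means growth inhibition above about 58% in most replicates, limit read from the data, passing the limit was not always enough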;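 further: all wells also contain fluconazole at 8 µg/ml as a sub-toxic cotreatment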
TAG inh = triacylglycerol accumulation inhibition; hit rate 0.66% among 230,000; inhibition, % at 12.5 µM; AID 651582; H9c2 cells, Nile Red lipid (TAG) fluorescence; cells loaded with 200 µM oleic acid;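 active means pattern-corrected inhibition of lipid staining of at least 50% with the nuclear-stain viability signal not falling by more than 50%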
CSC inhib = cancer stem cell inhibition. hit rate 1.1% among 300,000. AID 2717. cancer stem cell-like cells viability, luminescence. inhibition, % at 7.5 µM; in the data active means inhibition above about 75%; tested in HMLE shEcad cells
Hits are given with their value; . = inactive; / = no result given.

SMILES	Beta cell apopt	A1 inh	T cruzi inh	Calb FLC	TAG inh	CSC inhib
CCc1ccc(S(=O)(=O)/N=C2\C=C(Nc3cccc(C(=O)O)c3)C(=O)c3ccccc32)cc1	.	.	.	.	/	/
O=C(COc1ccc(Cl)cc1)NC1CCSC1=O (stereo not given)	.	.	.	102	/	.
COc1ccc(-c2cc(C3CCN(Cc4cccc(C(F)(F)F)c4)CC3)[nH]n2)cc1	.	.	62	70	/	.
COC1C(CO)OC(n2c3c(Cl)cccc3c3c4c(c5c6cccc(Cl)c6[nH]c5c32)C(=O)NC4=O)C(O)C1O (stereo not given)	/	/	/	/	72	/
O=c1cc(C(F)(F)F)[nH]c2c(OC(F)(F)F)cccc12	.	.	.	.	.	79
CCOC(=O)c1c2ccc(OCC(=O)N/N=C/c3ccc(C)cc3)cc2n2ccccc12	.	35	.	.	.	114
Cc1ccc(N2C(=O)c3cccc4c([N+](=O)[O-])ccc(c34)C2=O)c2cccnc12	.	.	.	.	.	.
CCCN1CCN(S(=O)(=O)c2ccc3c(c2)CCC(=O)N3)CC1	.	.	/	/	.	/
CC1(C)c2cc(Cl)ccc2-n2c1cc(O)c(-c1ccccc1)c2=O	.	.	.	.	.	.
COCCn1c(C)cc(C(=O)COC(=O)C2CC(=O)N(CCc3ccc(OC)c(OC)c3)C2)c1C (stereo not given)	.	.	.	.	.	.
CCN(CC(=O)Nc1ccc(OC)c(OC)c1)CC(=O)Nc1ccccc1C(F)(F)F	.	.	.	.	/	.
O=C(NC1CCCCC1)c1cccc(N2C(=O)CCC2=O)c1	/	/	/	/	.	/
CC1(C)CC(=O)C=C(CN2C(=O)c3ccccc3C2=O)C1=O	.	.	/	/	.	.
CCN(C(=O)COC(=O)/C=C/c1c(C)nn(-c2ccccc2)c1C)C1CCS(=O)(=O)C1 (stereo not given)	.	.	.	.	.	.
COCC(=O)Nc1nc2n(n1)C(c1ccccc1Cl)CC(c1ccc(OC)cc1)N2 (stereo not given)	.	.	.	110.5	/	.
O=S(=O)(Nc1cccnc1Cl)c1ccc(F)cc1	.	.	.	.	/	/
CCOC(=O)C1=C(c2ccccc2)N=c2s/c(=C\c3cccc(O)c3)c(=O)n2C1c1cccs1 (stereo not given)	.	.	.	.	/	99
c1ccc(CCn2nnnc2C(c2cccnc2)N2CCN(c3nc4ccccc4s3)CC2)cc1 (stereo not given)	.	.	60	.	/	.
CN1/C(=C/C(=S)NC(=O)C2(C)CC2(Cl)Cl)C(C)(C)c2ccccc21 (stereo not given)	.	.	55	.	.	.
Cc1ccc2c(CN3CCN(CCO)CC3)cc(=O)oc2c1C	.	.	54.9	.	/	.
C=CCOC(=O)C1=C(C)NC(SCC(=O)NC(=O)OCC)=C(C#N)C1c1cccnc1 (stereo not given)	.	.	.	99	.	.
CC[N+]1(CC)CC2=Cc3c(ccc4ccccc34)C(C)C2C1 (stereo not given)	.	.	.	.	.	.
COc1cccc(C(=O)OC2CCCN(C)C2)c1 (stereo not given)	.	.	.	.	.	.
CCN(CC)CCN(C(=O)c1cc2c(ccc3ccccc32)oc1=O)c1nc2cc3c(cc2s1)OCCO3	101.9	7.2	.	.	.	90.8
CC(C)(CN1CCN(Cc2ccccc2)CC1)NS(=O)(=O)c1ccc(Cl)cc1	.	.	.	.	.	.
SMILES	Beta cell apopt	A1 inh	T cruzi inh	Calb FLC	TAG inh	CSC inhib
O=C(CSc1ccc(-c2ccccn2)nn1)Nc1cccc(F)c1	.	.	.	.	.	.
Cc1ccc2nc(N(CCN(C)C)C(=O)c3ccc4ccccc4c3)sc2c1	.	.	.	.	/	.
COc1ccc(CC(=O)Nc2ccncc2Cl)cc1	102.0	.	.	.	.	.
CCN(CC)S(=O)(=O)c1cccc(-c2nnc(SCCCC(=O)c3ccccc3)o2)c1	.	.	66	.	.	.
CC1CN(S(=O)(=O)c2cccc(C(=O)NCC3COc4ccccc4O3)c2)CC(C)O1 (stereo not given)	.	.	/	/	.	.
CCn1c2ccccc2c2cc(NC(=O)C(C)OC(=O)c3ccc(NC(=O)CC#N)cc3)ccc21 (stereo not given)	.	.	/	/	.	.
O=C(O)/C=C/c1ccc(S(=O)(=O)Nc2ccc(OCc3ccccc3)cc2)cc1	.	.	.	.	.	.
CC(C)CC1NC(=O)c2cc3ccccc3cc2-n2c1nc1cc(Cl)ccc1c2=O (stereo not given)	/	/	/	/	.	/
S=c1sc2c(Cl)ncnc2n1-c1ccccc1	/	/	59	.	.	/
O=C(CCl)Nc1ccc(N=Nc2ccccc2)cc1	/	/	.	.	/	/
Cc1cc2c(NC(=O)Nc3ccc(C(F)(F)F)cc3)cccc2nn1	.	.	69	.	.	.
COC(=O)c1ccc(CNC(=O)CCNC(=O)c2ccco2)cc1	.	.	/	/	.	/
COc1ccc(/C=C/c2nc(N)nc(-c3ccccc3O)n2)cc1OC	.	.	67	.	/	.
C[C@@H]1CN([C@H](C)CO)C(=O)CCCn2nncc2CO[C@@H]1CN(C)S(=O)(=O)c1cccc(F)c1	/	/	/	/	.	/
Cc1cccc(C2CC3(CC(C)(C)NC(=S)N3)Oc3cc(O)ccc32)c1 (stereo not given)	.	.	.	80	/	.
CCc1ccc(-c2cc(C(F)(F)F)n3nc(C(=O)Nc4c(C)nn(Cc5ccccc5C)c4C)cc3n2)s1	.	.	59	.	/	/
O=C(NNc1nc(-c2ccccc2)cs1)c1ccccc1	.	.	.	.	/	.
COc1cc(CCC(=O)OCC(=O)Nc2sccc2C(N)=O)cc(OC)c1OC	/	/	/	/	.	/
COc1ccc(S(=O)(=O)Nc2cccc3c2O[C@H](CN(C)C(=O)NC(C)C)[C@@H](C)CN([C@H](C)CO)C3=O)cc1	.	.	/	/	.	/
N#CCCn1nc2c(c1N)CCC2	/	/	/	/	.	/
CCCCNC(=O)c1sc(=S)n2c1[nH]c(=O)c1ccc(C(=O)NCCc3ccc(OC)c(OC)c3)cc12	.	.	.	.	/	.
Cc1nn(-c2ccccc2)c(N)c1C(c1ccc(C(C)C)cc1)c1c(C)nn(-c2ccccc2)c1N	97.3	.	.	.	/	.
CC(C)(C)OC(=O)NCc1ccc(NC(=O)c2nc[nH]c2C(=O)NCCNC(=O)c2[nH]cnc2C(=O)Nc2ccc(CNC(=O)OC(C)(C)C)cc2)cc1	81.2	.	/	/	.	/
CCn1cc(S(=O)(=O)NCCc2ccc(F)cc2)cn1	.	.	.	.	.	.
CCOC(=O)C[N+](C)(C)CCOC1CC2CCC1(C)C2(C)C (stereo not given)	.	.	.	.	/	.
SMILES	Beta cell apopt	A1 inh	T cruzi inh	Calb FLC	TAG inh	CSC inhib
COc1cc(/C=C2\C(=O)NN(c3ccccc3)C2=O)cc([N+](=O)[O-])c1O	.	.	.	109	.	.
CCN(c1ccccc1)S(=O)(=O)c1ccc(C(=O)NC2CCN(Cc3ccccc3)CC2)cc1	84	.	/	/	.	.
Cc1cccc(NC(=O)c2nc[nH]c2C(=O)Nc2cccc(C)c2)c1	.	.	.	.	.	.
CC12CCC(=O)N1C(C(=O)N1CCN(c3cccc(Cl)c3)CC1)CS2 (stereo not given)	.	.	/	/	.	.
CN(C)CCCN(C(=O)c1ccc(S(=O)(=O)N2CCCCCC2)cc1)c1nc2ccc(F)cc2s1	.	.	.	.	.	.
O=C(NCc1ccccc1)C(=O)NCC1OCCN1S(=O)(=O)c1ccc([N+](=O)[O-])cc1 (stereo not given)	.	.	60	.	/	.
